Results: ChEMBL document CHEMBL1121799, “Beta-adrenoceptor stimulant properties of amidoalkylamino-substituted 1-aryl-2-ethanols and 1-(aryloxy)-2-propanols” (1981)

Experiments:
[1] = species on record: Canis familiaris; assay: Intrinsic sympathomimetic activity (ISA, calculated as the percent of maximum change in heart rate (HR); assay type: functional, Canis lupus familiaris
Procedure, shortened: (§1)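 Same anesthetized, ventilated dog preparation with a pump-perfused left hind limb. An isoproterenol curve was run first. About 45 min later, once HR and HLPP had returned to control, cumulative iv doses of test compound in saline were given. ISA is the maximum HR or HLPP change produced by the compound, expressed as a percentage of the isoproterenol maximum.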

[2] = species on record: Canis familiaris; assay: Intrinsic sympathomimetic activity (ISA), calculated as the percent of maximum change in hind limb perfusion pressure (HLPP); assay type: functional, Canis lupus familiaris, Hindlimb; procedure, shortened: as §1
[3] = system: Canis familiaris; assay: Effective dose required for the maximum heart rate in anesthetized dogs.; assay type: functional; conditions: Canis lupus familiaris
Procedure, shortened: (§2)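 Anesthetized dogs on pentobarbital (20 mg/kg iv, then 2 mg/kg iv every 30 min), ventilated with 40% O2 in air. Left hind limb pump-perfused from the abdominal aorta, heparin 500 IU/kg iv. HR from a lead II ECG-driven cardiotachometer. Arterial pCO2 held at 34-42 mmHg and pH 7.35-7.43. Cumulative iv doses in saline. ED50 taken from dose-response curves of peak HR or HLPP change.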

[4] = system: Canis familiaris; assay: Effective dose required for the maximum hind limb perfusion pressure(HLPP) in anesthetized dogs.; assay type: functional; conditions: Canis lupus familiaris, Hindlimb; procedure, shortened: as §2
[5] = species on record: Canis familiaris; assay: Selectivity is expressed as the ratio of ED50 on hind limb perfusion pressure to the ED50 on heart rate; assay type: functional, Canis lupus familiaris
Procedure, shortened: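 Cardioselectivity is the ratio of ED50 for HLPP to ED50 for HR. Both come from cumulative iv dose-response curves in pentobarbital-anesthetized dogs with a pump-perfused hind limb and a cardiotachometer reading HR.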

Structure (SMILES) | ISA [1] [%] | ISA [2] [%] | ED50 [3] [µmol/kg] | ED50 [4] [µmol/kg] | Selectivity [5]
CCN(CC)C(=O)NCCNCC(O)COc1ccc(O)cc1.O=C(O)C(=O)O (centres undefined) | 28 | 18 | 0.037 | 0.036 | 10
COCCNC(=O)NCCNCC(O)COc1ccc(O)cc1.O=C(O)C(=O)O (centres undefined) | 74 | 58 | 0.021 | 0.052 | 2.5
O=C(NCCO)NCCNCC(O)COc1ccc(O)cc1.O=C(O)C(=O)O (centres undefined) | 69 | 49 | 0.077 | 0.236 | 3.1
CC(C)NC(=O)NCCNCC(O)COc1ccc(O)cc1.O=C(O)C(=O)O (centres undefined) | 60 | 26 | 0.235 | 0.193 | 0.8
O=C(O)C(=O)O.O=S(=O)(NCCNCC(O)COc1ccc(O)cc1)c1ccccc1 (centres undefined) | 55 | 45 | 0.074 | 0.055 | 0.7
COCCN(C)C(=O)NCCNCC(O)COc1ccc(O)cc1.O=C(O)C(=O)O (centres undefined) | 27 | 0 | 0.012 | > 3 | >250
O=C(O)C(=O)O.O=S(=O)(NCCNCC(O)COc1ccc(O)cc1)Nc1ccccc1 (centres undefined) | 92 | 79 | 0.018 | 0.052 | 2.9
CN(C)S(=O)(=O)NCCNCC(O)COc1ccc(O)cc1.O=C(O)C(=O)O (centres undefined) | 80 | 80 | 0.069 | 0.175 | 2.5
CC(C)C(=O)NCCNCC(O)c1ccc(O)cc1.O=C(O)C(=O)O (centres undefined) | 90 | 82 | 0.056 | 0.071 | 1.3
CN(C)C(=O)NCCNCC(O)COc1ccc(O)cc1.O=C(O)C(=O)O (centres undefined) | 29 | 0 | 0.024 | > 1 | >40
CC(C)NCC(O)COc1cccc(O)c1.O=C(O)C(=O)O (centres undefined) | 57 | 33 | 0.018 | 0.067 | 3.7
O=C(NCCNCC(O)c1cccc(O)c1)Nc1ccccc1.O=C(O)C(=O)O (centres undefined) | 42 | 55 | 0.143 | 0.286 | 2
Cl.O=C(NCCNCC(O)COc1ccc(O)cc1)N(CCO)CCO (centres undefined) | 41 | 42 | 0.145 | 2.33 | 16
CN(CCO)C(=O)NCCNCC(O)COc1ccc(O)cc1.Cl (centres undefined) | 43 | 48 | 0.037 | 1.17 | 33
Cl.O=C(NCCNCC(O)COc1ccc(O)cc1)NCc1ccccc1 (centres undefined) | 80 | 70 | 0.019 | 0.081 | 4.3
CC(C)NCC(O)c1ccc(O)c(CO)c1 (centres undefined) | 100 | 100 | 0.222 | 0.009 | 0.04
NC(=O)NCCNCC(O)COc1ccc(O)cc1 (centres undefined) | 92 | 50 | 0.078 | 0.134 | 1.7
CC(C)NCC(O)c1ccc(O)cc1 (centres undefined) [DETERENOL] | 88 | 55 | 0.01 | 0.077 | 7.7
CC(C)NCC(O)c1ccc(O)c(O)c1 (centres undefined) [ISOPROTERENOL] | 100 | 100 | 0.0014 | 0.0008 | 0.5
CC(C)NCC(O)c1cc(O)cc(O)c1 (centres undefined) [METAPROTERENOL] | 83 | 100 | 0.014 | 0.014 | 1
CC(C)NCC(O)c1cccc(O)c1 (centres undefined) [METATEROL] | 100 | 100 | 0.071 | 0.138 | 1.9
CC(C)NC[C@H](O)COc1ccc(O)cc1 [PRENALTEROL] | 56 | 31 | 0.031 | 0.006 | 
O=C(NCCNCC(O)COc1ccc(O)cc1)N1CCOCC1 (centres undefined) [XAMOTEROL] | 50 | 0 | 0.012 | > 3 | >250
